Fewer inactive variants are shown than the library holds.
B1: tRNA (parent)
chain: GUUCCGUUGGCGUAAUGGUAACGCGUCUCCCUCCUAAGGAGAAGACUGCGGGUUCGAGUCCCGUACGGAACG

Variants of: B1
Assay: yeast fitness relative to wild type (ratio to wild type); higher = fitter; tRNA-Arg(CCU), competitive growth, 37 C, YPD
Method in brief: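 Variants of the tRNA-Arg(CCU) gene, chemically synthesised with a 3% per-site mutation rate at 69 sites, were placed at the native genomic locus in Saccharomyces cerevisiae. The pooled strains were competed in YPD at 37°C for 24 hours in six parallel replicates. Gene amplicons from the start population and from each end population were read by 100-nucleotide paired-end sequencing. Darwinian fitness relative to wild type came from changes in genotype frequencies; genotypes needed ≥ 100 starting reads, and estimates < 0.5 were set to 0.5.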

Variant | yeast fitness
GUUCCGUUGGCGUAAUGGUAACGCGUCUCCCUCCUAAGGAGAAGUCUGCGGGUCCGAGUCCCGUACGGAACG [A45U U54C] | 0.886
GUUCCGUUGGCGUAAUGGUAACGCGUCUCCCUCCUAAGGAGAAGUCUGCGGGUUCGAGUCCCGAACGGAACG [A45U U64A] | 0.708
GUUCCGUUGGCGUAAUGGUAACGCGUCUCCCUCCUAAGGAGAAGAAUGCGGGUUCGAGUCCCGUACGGAUCG [C46A A70U] | 1.04
GUUCCGUUGGCGUAAUGGUAACGCGUCUCCCUCCUAAGGAGAAGAAUGCGGGUUCGAGUUCCGUACGGAACG [C46A C60U] | 0.83
GUUCCGUUGGCGUAAUGGUAACGCGUCUCCCUCCUAAGGAGAAGAAUGCGGGUUCGAGUCUCGUACGGAACG [C46A C61U] | 0.901
GUUCCGUUGGCGUAAUGGUAACGCGUCUCCCUCCUAAGGAGAAGAAUGCGGGUUCGAGUCUCGUACGGGACG [C46A C61U A69G] | ≤ 0.5
GUUCCGUUGGCGUAAUGGUAACGCGUCUCCCUCCUAAGGAGAAGAAUGCGGGUUCGAGUCCUGUACGGUACG [C46A C62U A69U] | 0.735
GUUCCGUUGGCGUAAUGGUAACGCGUCUCCCUCCUAAGGAGAAGAAUGCAGGUUCGAGUCCCGUACGGAACG [C46A G50A] | 0.925
GUUCCGUUGGCGUAAUGGUAACGCGUCUCCCUCCUAAGGAGAAGAAUGCGGGUUCGACUCCCGUACGGAACG [C46A G58C] | 0.874
GUUCCGUUGGCGUAAUGGUAACGCGUCUCCCUCCUAAGGAGAAGAAUGCGGGUUCGAGUCCCGUACCGAACG [C46A G67C] | 0.896
GUUCCGUUGGCGUAAUGGUAACGCGUCUCCCUCCUAAGGAGAAGAAGGCAGGUUCGAGUCCCGUACGGAACG [C46A U47G G50A] | 0.544
GUUCCGUUGGCGUAAUGGUAACGCGUCUCCCUCCUAAGGAGAAGAAUGCGGGUCCGAGUCCCGUACGGAACG [C46A U54C] | 0.888
GUUCCGUUGGCGUAAUGGUAACGCGUCUCCCUCCUAAGGAGAAGAGUGCGGGUUCGGGUCCCGUACGGAACG [C46G A57G] | 0.987
GUUCCGUUGGCGUAAUGGUAACGCGUCUCCCUCCUAAGGAGAAGAGUGAGGGUUCGAGUCUCGUACGGAACG [C46G C49A C61U] | 0.597
GUUCCGUUGGCGUAAUGGUAACGCGUCUCCCUCCUAAGGAGAAGAGUGCGGGUUUGAGUCCCGUACGGAACG [C46G C55U] | 0.769
GUUCCGUUGGCGUAAUGGUAACGCGUCUCCCUCCUAAGGAGAAGAGUGCGGGUUCGAGUCCAGUACGGAACG [C46G C62A] | 0.873
GUUCCGUUGGCGUAAUGGUAACGCGUCUCCCUCCUAAGGAGAAGAGUACGGGUUCGAGUCCCGUACGGAACG [C46G G48A] | 0.998
GUUCCGUUGGCGUAAUGGUAACGCGUCUCCCUCCUAAGGAGAAGAGUACGGAUUCGAGUCCCGUACGGAACG [C46G G48A G52A] | 0.913
GUUCCGUUGGCGUAAUGGUAACGCGUCUCCCUCCUAAGGAGAAGAGUGCGAAUUCGAGUCCCGUACGGAACG [C46G G51A G52A] | 0.566

Variant | yeast fitness
GUUCCGUUGGCGUAAUGGUAACGCGUCUCCCUCCUAAGGAGAAGAGUGCGGGUUCGAAUCCCGUACGGAACG [C46G G58A] | 0.989
GUUCCGUUGGCGUAAUGGUAACGCGUCUCCCUCCUAAGGAGAAGAGUGCGGGAUCGAGUCCCGUACGGAACG [C46G U53A] | 0.75
GUUCCGUUGGCGUAAUGGUAACGCGUCUCCCUCCUAAGGAGAAGAGUGCGGGUACGAGUCCCGUACGGAACG [C46G U54A] | 0.702
GUUCCGUUGGCGUAAUGGUAACGCGUCUCCCUCCUAAGGAGAAGAGUGCGGGUCCGAGUCCCGUACGGCACG [C46G U54C A69C] | 0.601
GUUCCGUUGGCGUAAUGGUAACGCGUCUCCCUCCUAAGGAGAAGAGUGCGGGUCCGAGUCCAGUACGGAACG [C46G U54C C62A] | ≤ 0.5
GUUCCGUUGGCGUAAUGGUAACGCGUCUCCCUCCUAAGGAGAAGAGUGCGGGUGCGAGUCCCGUACGGAACG [C46G U54G] | 0.527
GUUCCGUUGGCGUAAUGGUAACGCGUCUCCCUCCUAAGGAGAAGAUUGCGGGUUCGAGUCCCGUCCGGAACG [C46U A65C] | 0.997
GUUCCGUUGGCGUAAUGGUAACGCGUCUCCCUCCUAAGGAGAAGAUUGCGGGUUCGAGUCCCGUUCGGUACG [C46U A65U A69U] | 0.737
GUUCCGUUGGCGUAAUGGUAACGCGUCUCCCUCCUAAGGAGAAGAUUGAGGGUUUGAGUCCCGUACGGAACG [C46U C49A C55U] | 0.678
GUUCCGUUGGCGUAAUGGUAACGCGUCUCCCUCCUAAGGAGAAGAUUGCGGGUUGGAGUCCCGUACGGAACG [C46U C55G] | 0.65
GUUCCGUUGGCGUAAUGGUAACGCGUCUCCCUCCUAAGGAGAAGAUUGCGGGUUUGAGUCCCGUACGGAACG [C46U C55U] | 0.823
GUUCCGUUGGCGUAAUGGUAACGCGUCUCCCUCCUAAGGAGAAGAUUGCGGGUUCGAGUGCGGUACGGAACG [C46U C60G C62G] | ≤ 0.5
GUUCCGUUGGCGUAAUGGUAACGCGUCUCCCUCCUAAGGAGAAGAUUGCGGGUUCGAGUUCCGUCCGGAACG [C46U C60U A65C] | 0.589
GUUCCGUUGGCGUAAUGGUAACGCGUCUCCCUCCUAAGGAGAAGAUUGCGGGUUCGAGUCCCGUAGUGAACG [C46U C66G G67U] | ≤ 0.5
GUUCCGUUGGCGUAAUGGUAACGCGUCUCCCUCCUAAGGAGAAGAUUGCGGGUUCGAGUCCCGUAUGGAACG [C46U C66U] | 1.02
GUUCCGUUGGCGUAAUGGUAACGCGUCUCCCUCCUAAGGAGAAGAUUCCGGGUUCGAGUCCCGUACGGAACG [C46U G48C] | 0.951
GUUCCGUUGGCGUAAUGGUAACGCGUCUCCCUCCUAAGGAGAAGAUUCCGGGUUCGAGUCCUGUACGGAACG [C46U G48C C62U] | 1.03
GUUCCGUUGGCGUAAUGGUAACGCGUCUCCCUCCUAAGGAGAAGAUUGCAGGUUCGAGUCCCGUAGGGAACG [C46U G50A C66G] | ≤ 0.5

— the RNAGym collection of RNA variant scans (doi:10.1126/science.aae0568)
